Key:
[1] = target: Protein farnesyltransferase (Rattus norvegicus, UniProt Q02293+Q04631); experiment: In vitro ability to displace radiolabeled FTI from farnesyltransferase in cultured Ha-ras transformed RAT1 cells; type: cell-based
How it was run: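 Competitive binding in v-Ha-ras transformed RAT1 cells seeded at 200,000 cells/well and cultured 16 h. [125I]-labelled FTI radiotracer diluted to 1 nM in culture medium with test FTI is added to the monolayers. Incubation 4 h at 37 °C, PBS rinse, trypsinization, gamma counting. Nonspecific binding is taken with 1000-fold excess unlabeled FTI.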

[2] = target: Geranylgeranyl transferase type I (Homo sapiens, UniProt P49354+P53609); experiment: In vitro inhibitory activity to reduce the human geranylgeranyl transferase type I (GGPTase-1)-catalyzed incorporation of 3H GGPP (100 nM) into K-Ras-derived peptide; type: functional
[3] = target: Protein farnesyltransferase (Homo sapiens, UniProt P49354+P49356); experiment: In vitro inhibitory activity to reduce the human farnesyltransferase catalyzed incorporation of [3H]FPP into recombinant Ras-CVIM; type: functional
How it was run: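 Human FPTase, [3H]FPP incorporated into recombinant Ras-CVIM. Enzyme at 1 nM, or 10 pM for some compounds.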

[4] = rat
[5] = Clearance by iv administration in dogs at a dose of 1 mg/kg; conditions: dog, in vivo

| SMILES | IC50 [1] [nM] | IC50 [2] [nM] | IC50 [3] [nM] | half-life [4] [h] | clearance [5] [mL/min/kg] |
| --- | --- | --- | --- | --- | --- |
| C[C@@H]1NCc2cncn2Cc2ccc(C#N)c(c2)Oc2ccc3cccc(c3c2)NC1=O | 248 | 4820 | 11 | – | – |
| N#Cc1ccc2cc1Oc1ccc3cccc(c3c1)NC(=O)CN(Cc1ccccc1)Cc1cncn1C2 | 29.6 | > 20000 | 2.6 | – | – |
| C[C@H]1NCc2cncn2Cc2ccc(C#N)c(c2)Oc2ccc3cccc(c3c2)NC1=O | 23 | 313 | 1.3 | – | – |
| N#Cc1ccc2cc1Oc1ccc3cccc(c3c1)NC(=O)[C@@H](Cc1ccccc1)NCc1cncn1C2 | 17 | 66 | 0.47 | – | – |
| N#Cc1ccc2cc1Oc1ccc3cccc(c3c1)NC(=O)[C@@H](Cc1ccccc1)N(Cc1ccccc1)Cc1cncn1C2 | 574 | > 20000 | 50 | – | – |
| N#Cc1ccc2cc1Oc1ccc3cccc(c3c1)C(=O)NCCNC(=O)Cc1cncn1C2 | 409 | 250 | 2.5 | – | – |
| C[C@@H]1C(=O)Nc2cccc3ccc(cc23)Oc2cc(ccc2C#N)Cn2cncc2CN1Cc1ccccc1 | 240 | > 20000 | 18 | – | – |
| CN1CC(=O)Nc2cccc3ccc(cc23)Oc2cc(ccc2C#N)Cn2cncc2C1 | 196 | 2070 | 5.7 | – | – |
| C[C@@H]1C(=O)N(C)c2cccc3ccc(cc23)Oc2cc(ccc2C#N)Cn2cncc2CN1C | 15 | 6760 | – | – | – |
| CC[C@H]1NCc2cncn2Cc2ccc(C#N)c(c2)Oc2ccc3cccc(c3c2)NC1=O | 410 | 469 | 1.2 | – | – |
| CN1C(=O)CNC(=O)Cc2cncn2Cc2ccc(C#N)c(c2)Oc2ccc3cccc1c3c2 | 65 | 1090 | 6.6 | – | – |
| N#Cc1ccc2cc1Oc1ccc3cccc(c3c1)N1CCN(CC1=O)Cc1cncn1C2 | – | – | – | 1 | 5.1 |
| N#Cc1ccc2cc1Oc1ccc3cccc(c3c1)NC(=O)[C@@H](Cc1ccccc1)NC(=O)Cc1cncn1C2 | 310 | 29 | 3.5 | – | – |
| N#Cc1ccc2cc1Oc1ccc3cccc(c3c1)NC(=O)[C@@H](Cc1cccnc1)NCc1cncn1C2 | 1310 | 147 | 1.8 | – | – |
| N#Cc1ccc2cc1Oc1ccc3cccc(c3c1)NC(=O)[C@@H](Cc1cccs1)NCc1cncn1C2 | 43 | 72 | 2.1 | – | – |
| N#Cc1ccc2cc1Oc1ccc3cccc(c3c1)NC(=O)CNCc1cncn1C2 | 37 | 675 | 4.3 | – | – |
| N#Cc1ccc2cc1Oc1ccc3cccc(c3c1)C(=O)NCCCNCc1cncn1C2 | 99 | 890 | 2.3 | – | – |
| CN1CC(=O)N(C)c2cccc3ccc(cc23)Oc2cc(ccc2C#N)Cn2cncc2C1 | 13 | 12800 | 8.4 | – | – |
| C[C@H]1NC(=O)Cc2cncn2Cc2ccc(C#N)c(c2)Oc2ccc3cccc(c3c2)NC1=O | 258 | 50 | 3.3 | – | – |
| CN1C(=O)CNCc2cncn2Cc2ccc(C#N)c(c2)Oc2ccc3cccc1c3c2 | 55 | 6720 | 15 | – | – |
| N#Cc1ccc2cc1Oc1ccc3cccc(c3c1)NC(=O)CNC(=O)Cc1cncn1C2 | 67 | 150 | 3.8 | – | – |
| CN1Cc2cncn2Cc2ccc(C#N)c(c2)Oc2ccc3cccc(c3c2)NC(=O)[C@H]1Cc1ccccc1 | 184 | 350 | 2.7 | – | – |
| C[C@H]1NCc2cncn2Cc2ccc(C#N)c(c2)Oc2ccc3cccc(c3c2)N(C)C1=O | 17 | 3160 | 16 | – | – |
| N#Cc1ccc2cc1Oc1ccc3cccc(c3c1)C(=O)NCCNCc1cncn1C2 | 7.1 | 77 | 4.5 | – | – |
| C[C@@H]1C(=O)Nc2cccc3ccc(cc23)Oc2cc(ccc2C#N)Cn2cncc2CN1C | > 100 | 1220 | 7 | – | – |
